≈ marks a conversion by molar mass, not a printed value. Calls of active or inactive are those of the source.
What was measured:
HepG2 = assay: Growth inhibition of human HepG2 cells; format: functional
How it was run: (§1)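 Cells seeded per well: NUGC-3 4500, HONE-1 6000, MCF-7 6500, NCI-H460 2500, HepG2 10000, A549 5000; A549 grown in RPMI 1640 with 2 g/L NaHCO₃, 2 mM L-glutamine and 10% FBS. GI₅₀ = concentration giving 50% growth inhibition, mean of at least three experiments each in duplicate. Paclitaxel served as positive control.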

[1] = Clearance in Sprague-Dawley rat at 3 mg/kg, iv by HPLC-MS method; format: ADME, organism-based; design: dose 3 mg/kg, route intravenous; details: in vivo
How it was run: (§2)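 Male rats (330−380 g, 9−10 weeks), jugular vein cannula implanted 1 day before, fasted. 3 mg/kg given iv or orally (n = 3) in DMA/PEG400 30/70 v/v. Blood (150 μL) drawn at 0, 2, 5 (iv only), 15, 30 min and 1, 2, 4, 6, 8, 12, 24 h; plasma analysed by HPLC-MS; noncompartmental analysis.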

A549 [2] = assay: Growth inhibition of human A549 cells; format: functional; how it was run: as §1
[3] = tested on: Transmissible gastroenteritis virus; assay: Antiviral activity against Transmissible gastroenteritis virus infected in ST cells pre-treated 2 hrs before virus infection measured 6 hrs post virus infection by immunofluorescent assay; format: functional, organism-based; details: Alphacoronavirus 1, ST
How it was run: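 ST cells, with or without 2 h compound pretreatment (10 concentrations), infected with TGEV at MOI 10. Immunofluorescence with anti-spike and anti-nucleocapsid antibodies at 6 hpi. EC50 from dose–response curves, mean of at least three experiments, each in duplicate.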

[4] = Apparent elimination half life in Sprague-Dawley rat at 3 mg/kg, iv by HPLC-MS method; format: ADME, organism-based; design: dose 3 mg/kg, route intravenous; details: in vivo, read-out: betat1/2(app) (converted); how it was run: as §2
RAW264.7 = assay: Antiinflammatory activity in mouse RAW264.7 cells assessed as inhibition of LPS-induced nitric oxide production incubated for 18 hrs by nitrate/nitrite assay; format: functional, cell-based; details: RAW264.7, 18 h
How it was run: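 RAW264.7 seeded 65000 cells/well, cultured 24 h, then medium replaced with complete medium containing IFNγ (20 ng/mL)/LPS (5 μg/mL) plus compound at various concentrations for 18 h; nitric oxide measured by Nitrate/Nitrite kit. EC50 as mean of at least three experiments, each in duplicate.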

[5] = Oral bioavailability in Sprague-Dawley rat at 3 mg/kg by HPLC-MS method; format: ADME, organism-based; details: in vivo; how it was run: as §2
NCI-H460 [6] = assay: Down regulation of cyclin A2 expression in human NCI-H460 cells incubated for 24 hrs by Western blotting; format: functional, cell-based
NCI-H460 [7] = assay: Induction of c-Jun protein accumulation in human NCI-H460 cells incubated for 24 hrs by Western blotting; format: functional, cell-based
Rattus norvegicus = assay: Antiinflammatory activity against Sprague-Dawley rat assessed as reduction in carrageenan-induced hind paw edema at 5 mg/kg, ip; format: functional; design: scale not given: the % may be the effect or the level left; details: route intraperitoneal
How it was run: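 Female Sprague−Dawley rats (193−214 g, 8−9 weeks, n = 5) dosed ip 1 h before subplantar injection of 100 μL 1% carrageenan in saline into the left hind paw. Vehicle group received DMSO (100 μL); indomethacin served as positive control. Inhibition of 30% or more counted as significant.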

A549 [8] = assay: Down regulation of cyclin A2 expression in human A549 cells incubated for 24 hrs by Western blotting; format: functional, cell-based
[9] = Apparent elimination half life in Sprague-Dawley rat at 3 mg/kg, po by HPLC-MS method; format: ADME, organism-based; design: dose 3 mg/kg, route oral; details: in vivo, read-out: betat1/2(app) (converted); how it was run: as §2
Mus musculus [10] = assay: Toxicity in Nu-Foxn1'nu mouse assessed as effect on motor coordination at 5 mg/kg, po administered once daily on day 1 to 10, day 15 to 19 and day 22 to 26 measured during day 58 to 61 post dose by rotarod test; format: organism-based; design: dose 5 mg/kg, route oral; details: in vivo
How it was run: (§3)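 Male nude mice already used in the A549 xenograft study (oral dosing, vehicle 25% DMA + 75% PEG400). Groups: vehicle (n = 8), 5 mg/kg (n = 7), 10 mg/kg (n = 8), plus untreated nontumor mice (n = 5). Rota-rod training on day 58, testing on days 59–61, rod accelerating 2 to 30 rpm over 300 s. Read-out was latency to fall, 300 s cutoff.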

Murine hepatitis virus [11] = assay: Antiviral activity against Murine hepatitis virus JHM infected in mouse DBT cells assessed as reduction in N-protein expression at 0.05 to 0.5 uM pre-treated 1 hr before virus infection and measured 24 hrs post infection by immunofluorescent assay; format: functional, organism-based
How it was run: (§4)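 DBT cells (2.8 × 10⁵/well) seeded the day before infection in DMEM with 2% FBS. Compound added 1 h before MHV-JHM at MOI 0.005 (virus grown in BNL CL.2 cells). Cytopathic effect viewed by phase contrast and N protein by immunofluorescence at 24 hpi.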

MCF7 = assay: Down regulation of cyclin A2 expression in human MCF7 cells incubated for 24 hrs by Western blotting; format: functional, cell-based
[12] = Cytotoxicity against mouse RAW264.7 cells; format: cell-based
How it was run: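 RAW264.7 cells stimulated with LPS/IFNγ and compound-treated in parallel with the NO assay; CC50 taken as concentration giving 50% inhibition of cell growth. Mean of at least three experiments, each in duplicate.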

[13] = Cmax in Sprague-Dawley rat at 3 mg/kg, po by HPLC-MS method; format: ADME, organism-based; design: dose 3 mg/kg, route oral; details: in vivo; how it was run: as §2
Murine hepatitis virus [14] = assay: Antiviral activity against Murine hepatitis virus JHM infected in mouse DBT cells assessed as reduction in virus-induced cytopathic effect at 0.05 to 0.5 uM pre-treated 1 hr before virus infection and measured 24 hrs post infection by phase contrast microscopy; format: functional, organism-based; how it was run: as §4
[15] = Solubility in DMSO; format: physicochemical
How it was run: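 Compound dissolved in DMSO with sonication; maximal volume before precipitation measured and used to calculate saturation solubility.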

NCI-H460 [16] = assay: Growth inhibition of human NCI-H460 cells; format: functional; how it was run: as §1
NUGC-3 = assay: Growth inhibition of human NUGC3 cells; format: functional; how it was run: as §1
[17] = Volume of distribution at steady state in Sprague-Dawley rat at 3 mg/kg, iv by HPLC-MS method; format: ADME, organism-based; design: dose 3 mg/kg, route intravenous; details: in vivo, read-out: Vdss; how it was run: as §2
Mus musculus [18] = assay: Toxicity in Nu-Foxn1'nu mouse assessed as effect on motor coordination at 10 mg/kg, po administered once daily on day 1 to 10, day 15 to 19 and day 22 to 26 measured during day 58 to 61 post dose by rotarod test; format: organism-based; design: dose 10 mg/kg, route oral; details: in vivo; how it was run: as §3
A549 [19] = assay: Induction of c-Jun protein accumulation in human A549 cells incubated for 24 hrs by Western blotting; format: functional, cell-based
[20] = Tmax in Sprague-Dawley rat at 3 mg/kg, po by HPLC-MS method; format: ADME, organism-based; design: dose 3 mg/kg, route oral; details: in vivo; how it was run: as §2
[21] = tested on: Transmissible gastroenteritis virus; assay: Antiviral activity against Transmissible gastroenteritis virus infected in ST cells assessed as reduction in N-protein expression pre-treated before virus infection measured 16 hrs post virus infection by Western blotting; format: functional, organism-based
How it was run: (§5)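 ST cells pretreated with compound, then infected with TGEV. Western blot for nucleocapsid (N) protein, caspase 3 (cleavage of procaspase 3) and GAPDH at 16 hpi. Representative of at least three independent experiments.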

[22] = tested on: Transmissible gastroenteritis virus; assay: Antiviral activity against Transmissible gastroenteritis virus infected in ST cells assessed as reduction in caspase-3 activation pre-treated before virus infection measured 16 hrs post virus infection by Western blotting; format: functional, organism-based; how it was run: as §5

With CCN1Cc2c(c3ccc(OC)cc3c3cc(OC)c(OC)cc23)C(O)C1 (configuration not stated) as the compound, how does the GI50 (HepG2) read?
Its GI50 is 40 nM.

And the clearance [1]?
Its clearance is 51.8 mL/min/kg.

What about the GI50 (A549 [2]) of the same compound?
The GI50 was 20 nM.

What about the EC50 [3] of the same compound?
Its EC50 is 40 nM.

And the half-life [4]?
Its half-life is 48 min.

And the EC50 (RAW264.7)?
The EC50 was 70 nM.

What about the bioavailability [5] of the same compound?
The bioavailability was 63.5%.

What about the Activity (NCI-H460 [6]) of the same compound?
The Activity was “Active”.

And the Activity (NCI-H460 [7])?
The Activity was “Active”.

What about the Activity (Rattus norvegicus) of the same compound?
The Activity was >60%.

What about the Activity (A549 [8]) of the same compound?
The Activity was “Active”.

And the half-life [9]?
The half-life was 708 min.

And the Activity (Mus musculus [10])?
Its Activity is “Non-toxic”.

What about the Activity (Murine hepatitis virus [11]) of the same compound?
The Activity was “Active”.

What about the Activity (MCF7) of the same compound?
The Activity was “Active”.

And the CC50 [12]?
Its CC50 is 240 nM.

What about the Cmax [13] of the same compound?
The Cmax was 72.4 ng/mL.

And the Activity (Murine hepatitis virus [14])?
The Activity was “Active”.

What about the solubility [15] of the same compound?
Its solubility is 60.5 mM (≈ 22.2 mg/mL).

What about the GI50 (NCI-H460 [16]) of the same compound?
Its GI50 is 20 nM.

And the GI50 (NUGC-3)?
Its GI50 is 30 nM.

What about the Vd [17] of the same compound?
The Vd was 2.7 L/kg.

What about the Activity (Mus musculus [18]) of the same compound?
Its Activity is “Non-toxic”.

And the Activity (A549 [19])?
Its Activity is “Active”.

And the Tmax [20]?
Its Tmax is 18 min.

What about the Activity [21] of the same compound?
Its Activity is “Active”.

And the Activity [22]?
The Activity was “Active”.

Source: ChEMBL document CHEMBL2177013, “Synthesis and biological evaluation of tylophorine-derived dibenzoquinolines as orally active agents: exploration of the role of tylophorine e ring on biological activity” (J Med Chem, 2012)
